According to ChEMBL document CHEMBL3351236, “Prodrug oncrasin-266 improves the stability, pharmacokinetics, and safety of NSC-743380” (Bioorg Med Chem, 2014):
Activity calls are given as the source filed them. The calls are words filed in the database; no cut-off is given here.

Columns and labels:
[1] = tested on: Lung; assay: Drug level in lung of Balb/c mouse xenografted with human Calu3 cells assessed as aldehyde metabolite level at 60 mg/kg, iv using compound formulated in Solutol HS15 and ethyl alcohol measured after 24 hrs by HPLC/MS method; assay type: ADME, organism-based, Calu-3; set-up: dose 60 mg/kg, route intravenous; details: in vivo
Method in brief: (§1)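 Nude mice bearing subcutaneous Calu3 xenografts, 1 mouse per treatment group. Organs and tumor were taken 24 h later and kept at −80°C, then homogenized in methanol (50 mg/ml) on ice. Homogenate was extracted with acetonitrile containing 0.2% formic acid plus an internal standard, centrifuged, and the supernatant analyzed by HPLC/MS.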

[2] = tested on: Tumour; assay: Drug level in tumor of Balb/c mouse xenografted with human Calu3 cells assessed as aldehyde metabolite level at 60 mg/kg, iv using compound formulated in Solutol HS15 and ethyl alcohol measured after 24 hrs by HPLC/MS method; assay type: ADME, organism-based, Neoplasm, Calu-3; set-up: dose 60 mg/kg, route intravenous; details: in vivo; method in brief: as §1
[3] = tested on: Kidney; assay: Drug level in kidney of Balb/c mouse xenografted with human Calu3 cells assessed as aldehyde metabolite level at 60 mg/kg, iv using compound formulated in Solutol HS15 and ethyl alcohol measured after 24 hrs by HPLC/MS method; assay type: ADME, organism-based, Calu-3; set-up: dose 60 mg/kg, route intravenous; details: in vivo; method in brief: as §1
[4] = tested on: Spleen; assay: Drug level in spleen of Balb/c mouse xenografted with human Calu3 cells assessed as aldehyde metabolite level at 60 mg/kg, iv using compound formulated in Solutol HS15 and ethyl alcohol measured after 24 hrs by HPLC/MS method; assay type: ADME, organism-based, Calu-3; set-up: dose 60 mg/kg, route intravenous; details: in vivo; method in brief: as §1
[5] = Drug level in intestine of Balb/c mouse xenografted with human Calu3 cells at 60 mg/kg, iv using compound formulated in Solutol HS15 and ethyl alcohol measured after 24 hrs by HPLC/MS method; assay type: ADME, organism-based, Calu-3; set-up: dose 60 mg/kg, route intravenous; details: read-out: Drug uptake; method in brief: as §1
[6] = tested on: Intestine; assay: Drug level in intestine of Balb/c mouse xenografted with human Calu3 cells assessed as aldehyde metabolite level at 60 mg/kg, iv using compound formulated in Solutol HS15 and ethyl alcohol measured after 24 hrs by HPLC/MS method; assay type: ADME, organism-based, Calu-3; set-up: dose 60 mg/kg, route intravenous; details: in vivo; method in brief: as §1
[7] = tested on: Mus musculus; assay: Toxicity in Balb/c mouse assessed as mortality level at 300 mg/kg, ip using compound formulated in Solutol HS15 and ethyl alcohol measured after 3 days; assay type: organism-based; set-up: dose 300 mg/kg, route intraperitoneal; details: in vivo, 72 h
Method in brief: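 Acute toxicity: 3 Balb/c mice (7–8 weeks) per group, given i.p. 300 mg/kg on day 1 and again on day 2. Deaths were recorded by day; survivors were followed for 2 weeks.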

[8] = tested on: Mus musculus; assay: Toxicity in Balb/c mouse assessed as mortality at 150 mg/kg, ip dosed daily for 3 days using compound formulated in Solutol HS15 and ethyl alcohol measured on day 5; assay type: organism-based; set-up: dose 150 mg/kg, route intraperitoneal; details: in vivo, 72 h
[9] = tested on: Mus musculus; assay: Toxicity in Balb/c mouse assessed as serum AST level at 150 mg/kg, ip dosed daily for 3 days using compound formulated in Solutol HS15 and ethyl alcohol measured on day 6; assay type: organism-based; set-up: dose 150 mg/kg, route intraperitoneal; details: in vivo, 72 h
[10] = tested on: Mus musculus; assay: Toxicity in Balb/c mouse assessed as serum ALT level at 150 mg/kg, ip dosed daily for 3 days using compound formulated in Solutol HS15 and ethyl alcohol measured on day 6; assay type: organism-based; set-up: dose 150 mg/kg, route intraperitoneal; details: in vivo, 72 h
[11] = tested on: Mus musculus; assay: Toxicity in Balb/c mouse assessed as serum ALP level at 150 mg/kg, ip dosed daily for 3 days using compound formulated in Solutol HS15 and ethyl alcohol measured on day 6; assay type: organism-based; set-up: dose 150 mg/kg, route intraperitoneal; details: in vivo, 72 h
[12] = tested on: Mus musculus; assay: Toxicity in Balb/c mouse assessed as serum ALT level at 25 mg/kg, ip dosed daily for 8 days using compound formulated in Solutol HS15 and ethyl alcohol measured on day 6; assay type: organism-based; set-up: dose 25 mg/kg, route intraperitoneal; details: in vivo, 192 h
[13] = tested on: Mus musculus; assay: Toxicity in Balb/c mouse assessed as serum ALP level at 25 mg/kg, ip dosed daily for 8 days using compound formulated in Solutol HS15 and ethyl alcohol measured on day 6; assay type: organism-based; set-up: dose 25 mg/kg, route intraperitoneal; details: in vivo, 192 h
[14] = tested on: Mus musculus; assay: Toxicity in Balb/c mouse assessed as changes in blood cell parameters at 150 mg/kg, ip dosed daily for 3 days using compound formulated in Solutol HS15 and ethyl alcohol measured after 48 hrs; assay type: organism-based; set-up: dose 150 mg/kg, route intraperitoneal; details: in vivo
[15] = tested on: NCI-H157; assay: Anticancer activity against human NCI-H157 cells at 0.03 to 30 uM by sulforhodamine B assay; assay type: functional, cell-based
Method in brief: (§2)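 Sulforhodamine B viability assay on lung cancer cells exposed to a range of compound concentrations for 3 days. Untreated reference: DMSO-treated cells set as 100. Values are mean ± SD of quadruplicate wells.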

[16] = tested on: NCI-H460; assay: Anticancer activity against human H460 cells at 0.03 to 30 uM by sulforhodamine B assay; assay type: functional, cell-based; method in brief: as §2
[17] = tested on: Calu-3; assay: Anticancer activity against human Calu3 cells at 0.03 to 30 uM by sulforhodamine B assay; assay type: functional, cell-based; method in brief: as §2
[18] = tested on: NCI-H1299; assay: Anticancer activity against human H1299 cells at 0.03 to 30 uM by sulforhodamine B assay; assay type: functional, cell-based; method in brief: as §2
[19] = Stability in powder form at 4 degC to 37 degC after 1 to 14 days by HPLC method; assay type: physicochemical
Method in brief: (§3)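 Powders were kept at 4°C, room temperature (21°C) or 37°C and sampled for up to 90 days. Each aliquot was dissolved in DMSO, diluted with 9 volumes acetonitrile, and analyzed by HPLC for purity.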

[20] = Stability in powder form in non-evacuated chambers at 37 degC after 1 to 14 days by HPLC method; assay type: physicochemical; method in brief: as §3
[21] = Stability in powder form in non-evacuated chambers at 37 degC after 14 days by HPLC method; assay type: physicochemical; details: read-out: Stability; method in brief: as §3
[22] = Stability in stock solution with Solutol HS15 and ethyl alcohol solvent at room temperature by HPLC method; assay type: physicochemical
Method in brief: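 Stock solutions were made by dissolving compound in 75% (w/v) Solutol HS15 in ethanol (about 20% v/v ethanol). Final concentrations were 8 mg/ml for prodrug and 5 mg/ml for parent. Stocks were stored at 4°C or room temperature; aliquots were frozen at −20°C before HPLC.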

[23] = Stability in injectable solution with Solutol HS15 and ethyl alcohol and 0.9% NaCl assessed as drug hydrolysis within 7 hrs at room temperature by HPLC method; assay type: physicochemical; details: 7 h
[24] = Stability in injectable solution with Solutol HS15 and ethyl alcohol and 0.9% NaCl assessed as drug hydrolysis within 7 hrs at 37 degC by HPLC method; assay type: physicochemical; details: read-out: Drug degradation
[25] = Half life in Balb/c mouse at 25 mg/kg, iv using compound formulated in Solutol HS15 and ethyl alcohol by HPLC/MS method; assay type: ADME, organism-based; set-up: dose 25 mg/kg, route intravenous; details: in vivo
Method in brief: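 Balb/c mice received 25 mg/kg by tail vein in Solutol HS15/ethanol vehicle. Blood was drawn from the tail vein at 0, 1, 2, 3.5, 7 and 24 h, 3 mice per time point, into lithium-heparin tubes. Plasma (50 µl) was precipitated with 150 µl acetonitrile containing 0.2% formic acid and internal standard, iced 15 min, centrifuged, and the supernatant analyzed by HPLC/MS for parent and released drug.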

[26] = tested on: Liver; assay: Drug level in liver of Balb/c mouse xenografted with human Calu3 cells assessed as aldehyde metabolite level at 60 mg/kg, iv using compound formulated in Solutol HS15 and ethyl alcohol measured after 24 hrs by HPLC/MS method; assay type: ADME, organism-based, Calu-3; set-up: dose 60 mg/kg, route intravenous; details: in vivo; method in brief: as §1
[27] = Drug level in tumor of Balb/c mouse xenografted with human Calu3 cells at 60 mg/kg, iv using compound formulated in Solutol HS15 and ethyl alcohol measured after 24 hrs by HPLC/MS method; assay type: ADME, organism-based, Neoplasm, Calu-3; set-up: dose 60 mg/kg, route intravenous; details: read-out: Drug uptake; method in brief: as §1
[28] = Drug level in lung of Balb/c mouse xenografted with human Calu3 cells at 60 mg/kg, iv using compound formulated in Solutol HS15 and ethyl alcohol measured after 24 hrs by HPLC/MS method; assay type: ADME, organism-based, Calu-3; set-up: dose 60 mg/kg, route intravenous; details: read-out: Drug uptake; method in brief: as §1
[29] = tested on: Mus musculus; assay: Toxicity in Balb/c mouse assessed as serum AST level at 25 mg/kg, ip dosed daily for 8 days using compound formulated in Solutol HS15 and ethyl alcohol; details: in vivo, 192 h
[30] = tested on: Mus musculus; assay: Toxicity in Balb/c mouse assessed as histopathological changes in liver at 150 mg/kg, ip dosed once using compound formulated in Solutol HS15 and ethyl alcohol measured after 48 hrs; details: in vivo

Work on OCc1cn(Cc2cccc(Cl)c2)c2ccccc12 yielded a Drug uptake [1] of 34.3 µg/g, a Drug uptake [2] of 1.7 µg/g and a Drug uptake [3] of 31 µg/g. For the same molecule, the Drug uptake [4] was 19.9 µg/g, the concentration at 24 h [5] was 14300 ng/g and the Drug uptake [6] was 30.1 µg/g. For the same molecule, the Activity [7] was “Toxic”, the Activity [8] was “Toxic” and the Activity [9] was 4045 U/L. It also gave an Activity [10] of 1936 U/L, an Activity [11] of 3 U/L and an Activity [12] of 80.3 U/L. For the same molecule, the Activity [13] was 44 U/L, the Activity [14] was “Non-toxic” and the Activity [15] was “Active”. For the same molecule, the Activity [16] was “Active”, the Activity [17] was “Active” and the Activity [18] was “inactive”. For the same molecule, the Stability [19] was “Stable”, the Stability [20] was “Unstable” and the remaining at 336 h [21] was less than 5%. The Stability [22] was 1 weeks, the Stability [23] was “Stable” and the degraded at 7 h [24] was greater than 20%. It also gave a half-life [25] of 30 min, a Drug uptake [26] of 25 µg/g and a concentration at 24 h [27] of 4200 ng/g. For the same molecule, the concentration at 24 h [28] was 4200 ng/g, the Activity [29] was 206.7 U/L and the Activity [30] was “Toxic”.
